Reference: the EternaBench riboswitch data

Tested on: MS2 coat protein
Assay: apparent Kd, MS2 coat protein; higher = weaker binding; RNA-MaP array; FMN 200 µM where present
In short: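 Binding was read on Illumina sequencing-chip clusters where stalled E. coli RNA polymerase had transcribed each design. A titration of SNAP-549-labelled MS2 coat protein began at 0.7 or 1.5 nM and doubled to 3 µM, once without ligand and once with constant ligand, in 100 mM Tris-HCl pH 7.5, 80 mM KCl, 4 mM MgCl2, BSA, DTT, yeast tRNA and Tween-20. The apparent Kd is the median of filtered per-cluster binding-curve fits, based on green signal normalised to red-channel RNA signal and control-cluster median Fmax.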

[1] = designed as: OFF switch for flavin mononucleotide, no ligand
[2] = ligand present: flavin mononucleotide, designed as: OFF switch for flavin mononucleotide
[3] = designed as: ON switch for flavin mononucleotide, no ligand
[4] = ligand present: flavin mononucleotide, designed as: ON switch for flavin mononucleotide

| Sequence | apparent Kd [1] [nM] | apparent Kd [2] [nM] | apparent Kd [3] [nM] | apparent Kd [4] [nM] |
| --- | --- | --- | --- | --- |
| UAUCGCAGUGCAGGAUAUCCAAGGUUUGGCGAAGGAGAAGGGCACGCGACAUGAGGAUCACCCAUGUAAAGUGUGGCGUCCUCU | 116 | 62.2 | – | – |
| AGAAACUACGAGAAGGACAUGUGGUCCUUCAGUUACAUGAGGAUCACCCAUGUAGGAUAUCGUAGUUUCAGGAUCGUGAGAUCC | 42 | 12.5 | – | – |
| GGGUCAACAUGAGGAUCACCCAUGUAGGAUAUCGCUAUUGUAAUCAUGAAACAUGAUUACAAUAGCGAGAAGGACAUAUGUCCC | 9 | 11.8 | – | – |
| CAUUGACAUGAGGAUCACCCAUGUCAGGAUAUGCUUCAUGACACGAAAGUGUCAUGAAGCAGAAGGGACAUGCC | 19.4 | 31.8 | – | – |
| GGUCCACAUGAGGAUCACCCAUGUUAGGAUAUCUCGCCCGAGUCGUUAUGGGCCAGGCAGAGAAGGAAUGUGAA | 20.4 | 18.8 | – | – |
| UCCAGAUCGCGAGGUAGGAGUAGCAGAAGGCGACCGGUGCCAGAUGACAUGAGGAUCACCCAUGUCGAGGAUAUGCUACAGAAU | 6.49 | 13.2 | – | – |
| AACAAGUGAGGAUAUGAAAAUACAACAAACAAACAUCUACAUCAGAAGGCACAUGAGGAUCACCCAUGUUAAUC | 20.9 | 23.2 | – | – |
| UUCCUCAAGUAAGGAUAUACCACGGUAUGCUGAGUAGAAGGUACAUGAGGAUCACCCAUGUGCAUCCCACGAUUGCAUUGGUCA | 30.4 | 145 | – | – |
| ACGUACUGAGGAUAUACGAACAUGUCAAAAGACGUGAAGGGACAUGAGGAUCACCCAUGUAGAAGGCAGUACGA | 42.2 | 194 | – | – |
| CAGCCCUGAGGAUAUCCAUCCUUGUACAUGAGGAUCACCCAUGUUUCCCUCUGGGCUUUCGGAGAAGGCAGGUAUC | 61 | 61.7 | – | – |
| UGUCGGAGCAGAGGAUAUUACAUGAGGAUCACCCAUGUAUGAACCAUUAGCUGGAAACAGCAAUGUAAGAAGGCUGCUCCGACA | 5.37 | 10.4 | – | – |
| UUUAUGUCAGGAUAUUCGGAUAGGAAAACGAAAACCUAUCCGAAGAAGGGACAUGAGGAUCACCCAUGUAAAAA | 217 | 151 | – | – |
| AUUGAGUGGUCAGGAUAUGUACGGCCUACCGCACAUGAGGAUCACCCAUGUCGCCAAGGAGGACGACAGAAGGGACAACGAAUG | – | – | 43.5 | 8.83 |
| UUUAGUUGCGCGCAGGAUAUGUAUUAAUAUACAUGAGGAUCACCCAUGUGAGACCAAAUAGGUCUACAGAAGGGCGAAUCGCGAC | – | – | 446 | 47.6 |
| GCAUUGAUAACAGGAUAUAUGUAUCCUACAUGAGGAUCACCCAUGUAGGUGAUCAGCCGCGAUAAGUAGAAGGGUUAUCAAUGC | – | – | 18 | 13.7 |
| AGUCGGAGCAGAGGAUAUACAUGAGGAUCACCCAUGUAAUAAAGUGAAGCCUGGAAACAGGUAAUGUAGAAGGCUGCUCCGACA | 11 | 84.7 | – | – |
| UGCGUUAAGCCCUUAAGUCGUCAACAUGAGGAUCACCCAUGUAGAAGGCAGCGGACGCGGCCGGCUGAGGAUAUACAUGUAGGU | 13.3 | 16.8 | – | – |
| UUUUAAUAAUAGAAGGAGCACUACAUGAGGAUCACCCAUGUGUUAGUAGUUAGGAUAUAUAAUAACAUGAGGAUCACCCAUGUA | – | – | 83.6 | 40.7 |
| GUGUAGAGAGGAUAUACAUGAGGAUCACCCAUGUGAAUAAGAUAGAAUAAGAUAAAGUGUAGAAGGCUUAGUGU | 33.5 | 25.9 | – | – |
| GUCAUGUUAGGAUAUCUAACAUGUGACUUCGGUCACUGUCCAGAGAAGGAACAUGAGGAUCACCCAUGUUGGAC | 14.7 | 15.9 | – | – |
| UGCUGUGGCAGAGGAUAUACUCUAAUAAUCCAUUGCAAAUAGCGAUGGACAUGAGGAUCACCCAUGUAGAAGGCUGUCACAGCA | 63.7 | 137 | – | – |
| AUAAGCUCGUCAGGAUAUGCGACACUGUUUCGGCAGUGUGGUAUGAUCACAUGAGGAUCACCCAUGUAGAAGGGACGAGCUUAU | 6.09 | 11.7 | – | – |
| AAGCCUAAUGAGAAGGUGUGUAUAAAUUAUAUACAAGGAUAUCGGUCGAGCGUGUUGACAUGAGGAUCACCCAUGUUGAGGCUU | – | – | 10.3 | 6.22 |
| CGGCAAAGGAAGGAUAUGCUAGACGAAAGUCUAGCAGAAGGUCCUACAUGAGGAUCACCCAUGUGUCCUAGCCG | 45.4 | 55.1 | – | – |
| GGUUGACGACAAUUACAUGAGGAUCACCCAUGUUUUGGGAUGCAGGAUAUGUGGUAUAUUAAUUAACAGAAGGGCAAUAAUUUU | – | – | 37.3 | 39.3 |
| CUCGGACAUGAGGAUCACCCAUGUGAGGAUAUGGUGCUAUCGUCAUUAGACGAUUGCGUUAGAAGGCAUAUUUU | 28.7 | 27.1 | – | – |
| GGUGGACAUGAGGAUCACCCAUGUGAGGAUAUCGGCCGGUGCGUGGUGGCUGGCGUCUCGAGAAGGCACAUAGU | 92.1 | 166 | – | – |
| GUCAGCUCGUGAGGAUAUACAGCACUGCUUCGGCAGUGUAUUAAGAUCACAUGAGGAUCACCCAUGUAGAAGGCACGAGCUGAU | 28.1 | 599 | – | – |

| Sequence | apparent Kd [1] [nM] | apparent Kd [2] [nM] | apparent Kd [3] [nM] | apparent Kd [4] [nM] |
| --- | --- | --- | --- | --- |
| AUCGACAACAUCAUGGUGGAUCCUGAGGAUAUGAAUAGCUACAUGAGGAUCACCCAUGUCCCGCGUCAGAAGGCAGGUUUGAUC | – | – | 400 | 41.3 |
| UUGGACGUCGUAGGGUAUGUAGGAUAUUCCUACAUGAGGAUCACCCAUGUUGACAUGGAAGAAGGACAGAAGGACGAUGUCCAU | – | – | 106 | 4.37 |
| AGCUACGUUUCGUAGCAGUGUCAUCGAGAAGGCCUUAUUACAUGAGGAUCACCCAUGUAUGCAUGGGAGGAUAUCGAUGAUACA | – | – | 13.9 | 5.25 |
| CUGUGACGGAUCCAGAAUUACAACAUGAGGAUCACCCAUGUACAGGAUAUAGGGUUGAUAGGCGCCUAGAAGGGUAUGAUCACG | 156 | 177 | – | – |
| GUGUGCAGAGGAUAUACAGAGGAAAAGAAGAAAGAAGAGGGACAUGAGGAUCACCCAUGUAGAAGGCUGAGUGU | 33.9 | 35.2 | – | – |
| AGGUACUAGGGAGGAUAUGGGAAGAUACAUGAGGAUCACCCAUGUUUAAGAAUGCCGAGAGGCAACUAGAAGGCCCUAGUACCU | – | – | 454 | 19.8 |
| AGAUCGAGUGUGAGGAUAUUGACCGGACGACCCAUCGAGAAGGCACAUGAGGAUCACCCAUGUGAUUCGGUUUA | 15.2 | 32.5 | – | – |
| AAGAUGUUAGGAUAUCGAAGGUUGUGGCAGGCGGGAAUUUGCGAGAAGGAACAUGAGGAUCACCCAUGUGAAAU | 22.3 | 21.8 | – | – |
| GUUAAGAACUAAGGAUAUUGAAUACAUAUGUUUAACAUGAGGAUCACCCAUGUGGGUUGCGGUAUCGAGAAGGUAGAAUAAUAG | – | – | 115 | 113 |
| AGAUGUGAACAUGAGGAUCACCCAUGUGACUAGGUAUAUUUCAGAAGGCAUUUAUAGAGAUUAUAUGAGGAUAUGAAGUUUUAA | – | – | 12.7 | 6.59 |
| GAGAAGAGUAUAGGAUAUUAAGAAACAUGAGGAUCACCCAUGUAGUGAGUGUGAGAAGGGUAGGAGGUGGUAGGAGGAUCCAGG | – | – | 22.3 | 16.4 |
| CGGUGCUGAGGAUAUACAUGAGGAUCACCCAUGUGUUCCGGCUAGCUGACUGGCGCUUGUAGAAGGCAGUACUG | 17.3 | 101 | – | – |
| GCCAUCGCAUGAGGAUAUGGCACCGGUUCGGUGCCAGAAGGCAUGUCAAAUGACAUGAGGAUCACCCAUGUAGUUAAGAUGGCA | – | – | 215 | 14.7 |
| AUAUCCGAAGCAGGAUAUCGACGAGGUGUCGAGGUAGAGCGUAUUCACAUGAGGAUCACCCAUGUCGAGAAGGGCUACAGGAUA | 56.5 | 15.9 | – | – |
| UAUUAGAUCCGAGGAUAUCCUUAUUAGAAACAUGAGGAUCACCCAUGUAAAGGGAAUUAUUUGUAGGAGAAGGCGGAUUUAGUU | – | – | 67.5 | 52.9 |
| UAAAAGACUAGCAAAUAAGUUCCACAUGAGGAUCACCCAUGUCAGGAUAUGAGCAGCAAAGCUGCUCAGAAGGGAUAGCUAGUC | 6.45 | 6.39 | – | – |
| AGAGUGUGAGGAUAUAUGGUGCAGAUGAAGGGAUAGAAGGAGUAGAAGGUACAUGAGGAUCACCCAUGUUAGGA | 27.4 | 21.7 | – | – |
| GGUGAAUGAACAUGAGGAUCACCCAUGUCCAGGAAACUGAAUGAGGAUAUCCAUAGCAAAGCUAUGGAGAAGGCAUGGGUCACC | – | – | 562 | 241 |
| AUUGUGUUAGGAUAUGCUUAUGGUGGAUAGUCCAGUAUGAUGUAGAAGGGACAUGAGGAUCACCCAUGUGCUGA | 46.9 | 48.5 | – | – |
| CGUAGGAUGCAGAAGGCAUGAACAUGAGGAUCACCCAUGUCAAAAGACAUGAGGAUAUGCAUCCUACGAAAAGUGCGAAAGCAC | – | – | 17.5 | 5.6 |
| GCAGCAAUCUAAUACAUGAGGAUCACCCAUGUCGAGAGAUAUGAGGAUAUGCAUCUGAAGAAGAUGCAGAAGGCAUUGUGCUGC | – | – | 10.7 | 6.48 |
| CCCAUGUGUGUGAGGAUAUGGUCAGUCAUACUCGGCCAGAAGGCACAUGAGGAUCACCCAUGUGGCCUCUCAUC | 17 | 17.8 | – | – |
| GUUCUUCCUGUGAGGAUAUCCAUGUGUCGGUUUGUGGAGAAGGUACAUGAGGAUCACCCAUGUCACCCGCGUUU | 14.8 | 16.3 | – | – |
| CGUGUCAUCGAGAAGGCCUCAACAUGAGGAUCACCCAUGUUGUAAUAUGGGAGGAUAUCGAUGAUACAGCUACGUUUCGUAGCC | – | – | 19.5 | 6.48 |
| AGAAACUAGGAGAAGGACAUAUGACCAAGACGAAACAUGAGGAUCACCCAUGUAGGAUAUCCUAGUUUCAGGAUCGUGAGAUCA | 5.47 | 7.97 | – | – |
| GGUGUCGCAUGAGGAUAUGGUCAGCUUUGCUGACCAGAAGGCAUGUCAAUAGACAUGAGGAUCACCCAUGUAGUAAAGACACCA | – | – | – | 37.1 |
| GUGGCUCCCACAGGAUAUCCACAUGAGGAUCACCCAUGUCUAAUUAACAAAGGAGAAGGGUGGGACAAUUCUGGUGACUGAGAA | – | – | 30.1 | 4.89 |
